# Measured values of several laboratories.
# Target: Dual specificity tyrosine-phosphorylation-regulated kinase 2 (DYRK2, Homo sapiens, UniProt Q92630)
# Technique: competition with immobilised ligand
# Sequence (Q92630 1-601, as in one of the studies): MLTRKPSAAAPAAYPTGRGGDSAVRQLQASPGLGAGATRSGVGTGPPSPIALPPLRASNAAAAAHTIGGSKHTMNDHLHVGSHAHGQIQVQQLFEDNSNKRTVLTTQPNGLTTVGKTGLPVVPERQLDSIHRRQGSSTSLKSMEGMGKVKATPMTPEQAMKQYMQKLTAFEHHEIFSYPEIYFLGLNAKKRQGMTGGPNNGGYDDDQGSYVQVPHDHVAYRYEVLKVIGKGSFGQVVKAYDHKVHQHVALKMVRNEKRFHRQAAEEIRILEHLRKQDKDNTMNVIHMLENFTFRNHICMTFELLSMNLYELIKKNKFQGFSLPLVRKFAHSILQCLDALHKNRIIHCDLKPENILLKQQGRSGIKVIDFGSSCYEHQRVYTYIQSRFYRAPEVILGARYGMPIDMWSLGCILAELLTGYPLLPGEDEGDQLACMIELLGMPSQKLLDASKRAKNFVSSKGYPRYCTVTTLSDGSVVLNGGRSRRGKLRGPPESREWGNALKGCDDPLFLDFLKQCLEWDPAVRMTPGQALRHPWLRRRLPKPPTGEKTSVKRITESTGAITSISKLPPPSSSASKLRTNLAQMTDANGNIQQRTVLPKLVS
Structure (SMILES),assay,conditions,remaining binding
O=C(c1ccc(Nc2ncc(Cl)c(-c3cc4ccccc4s3)n2)cc1)N1CCC(N2CCCC2)CC1,binding,1 µM,3.1%
CCCOc1ccc([C@H]2[C@H](C(=O)O)[C@@H](c3ccc4c(c3)OCO4)CN2CC(=O)Nc2c(CC)cccc2CC)cc1,cell-free assay,1 µM,74%
COc1ncc2cc3ccccc3nc2c1C#N,cell-free assay,5 µM,85%
C[C@@]1(Cc2ccc(C#N)cc2)C(=O)N(c2cc(Cl)cc(Cl)c2)c2ncc(C(=O)NC3(c4nc(C5CCC5)no4)CC3)n21,cell-free assay,1 µM,93%
c1cncc(-c2cccc(Nc3nccc(NC4CCCCC4)n3)c2)c1,binding,10 µM,78%
C[C@H](c1ccc(F)cc1)N(Cc1cccc(C(=O)O)c1)C(=O)c1cnc2ccccc2c1,cell-free assay,1 µM,85%
Nc1ncc2c(n1)-c1c([nH]c3ccc(C#CC4CC4)cc13)CCCC2,binding,1 µM,100%
COc1cnc(Nc2cccc(S(N)(=O)=O)c2)nc1N1CCN(c2ccccc2)CC1,binding,1 µM,70%
CO[C@@H](C)c1c(Nc2ccc([C@H](N(C)C(=O)C3CCS(=O)(=O)CC3)C(F)(F)F)cc2)cnc2cc(Cl)nn12,cell-free assay,1 µM,89%
CN(CCCC(F)(F)F)c1nccc(-c2cnn3ncccc23)n1,binding,1 µM,77%
O=C(NCCCN1CCOCC1)c1ccc(Nc2ncc(Cl)c(-c3ccc(Cl)s3)n2)cc1,binding,1 µM,2.9%
C[C@@H](c1ccc(-n2cnc3c(N)ncnc32)cc1)N1CCc2nn(C)c(Cc3ccccc3)c2C1=O,binding,0.1 µM,79%
O=C(c1ccc(Nc2ncc(Cl)c(-c3ccc(Cl)s3)n2)cc1)N1CCC(N2CCCC2)CC1,binding,1 µM,3.8%
O=C(NCC1CCOCC1)c1n[nH]cc1NC(=O)c1c(F)cccc1F,binding,1 µM,8.3%
